From ChEMBL document CHEMBL3232903, “New pyrazolobenzothiazine derivatives as hepatitis C virus NS5B polymerase palm site I inhibitors” (J Med Chem, 2014)

Legend:
[1] = tested on: Hepatitis C virus isolate HC-J4; test: Inhibition of RNA-dependent RNA polymerase activity of HCV genotype 1b HC-J4 recombinant N-terminal histidine tagged C-terminal 21 aminoacids truncated NS5B polymerase at 50 uM after 1 hr by standard primer dependent elongation assay
Outline: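 Recombinant NS5BCΔ21 genotype 1b in a primer-dependent elongation assay. […] IC50 is the concentration halving enzyme activity in vitro; mean ± SD of two independent experiments in duplicate.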

[2] = target: RNA-directed RNA polymerase (Hepacivirus hominis, UniProt O39930, M414T); test: Inhibition of RNA-dependent RNA polymerase activity of HCV genotype 1b HC-J4 recombinant N-terminal histidine tagged C-terminal 21 aminoacids truncated NS5B polymerase M414T mutant at palm site 1 after 1 hr by standard primer dependent elongation assay; set-up: species or system Hepatitis C virus isolate HC-J4
Outline: (§1)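 Recombinant NS5BCΔ21 genotype 1b mutants, M414T, M423T and P495L, each run in a primer-dependent elongation assay as for wild-type enzyme. IC50 is the mean ± SD of two independent experiments in duplicate.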

[3] = Induction of steatosis in human Huh-9-13 cells assessed as intracellular accumulation of neutral lipids at 90 uM by Nile Red staining; assay type: cell-based
Outline: (§2)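 Huh-9-13 cells seeded at 25.000 cells/dish in complete DMEM without G418 at 37 °C, 5% CO2. Next day, compound (90 μM) or DMSO added for 3 days. Then stained 30 min with monodansylcadaverine (50 μM; ex 340/em 530 nm), LipidTOX Red (1/1000; ex 577/em 609 nm) or Nile Red (2 μg/mL; yellow-gold at ex 552/em 636 nm). Imaged by confocal microscopy.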

[4] = Cytostatic activity against human Huh6 cells carrying HCV genotype 1b I389luc-ubi-neo/NS3-3'/5.1 replicon assessed as reduction in metabolic activity after 72 hrs by MTS assay; assay type: ADME, cell-based
Outline: (§3)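 MTS assay measuring bioreduction to formazan, read as host-cell metabolism/proliferation in subgenomic genotype 1b replicon cells. It was run alongside RT-qPCR-based antiviral testing. Huh-9-13 replicon cells lack the luciferase reporter, carry different adaptive mutations and more HCV RNA than Huh-5-2. HuH6 replicon cells use a different host line from Huh-7 and have distinct adaptive mutations. CC50 is the concentration that halves MTS reduction.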

[5] = tested on: Hepatitis C virus isolate HC-J4; test: Ratio of IC50 for HCV genotype 1b HC-J4 recombinant N-terminal histidine tagged C-terminal 21 aminoacids truncated NS5B polymerase M423T mutant at thumb site 2 to HCV genotype 1b HC-J4 recombinant N-terminal histidine tagged C-terminal 21 aminoacids truncated wild type NS5B polymerase
Outline: (§4)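 Fold change is the mutant NS5BCΔ21 IC50 (M414T, M423T or P495L) divided by the wild-type IC50. Both were measured in a primer-dependent elongation assay, from two independent experiments in duplicate.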

[6] = Metabolic stability of the compound in human liver microsomes assessed as unmodified compound remaining after 60 mins; assay type: ADME; details: read-out: Stability
Outline: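 Compound at 50 μM final (DMSO ≤2%) incubated 60 min at 37 °C with human liver microsomal protein (0.2 mg/mL) and an NADPH-generating system in 125 mM phosphate buffer, pH 7.4. Unmodified parent was quantified by LC–MS and reported as percentage remaining.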

[7] = Apparent permeability of the compound assessed as membrane retention after 5 hrs by PAMPA assay; assay type: physicochemical
Outline: (§5)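 PAMPA, gastrointestinal model. Donor 0.5 mM, diluted from 1 mM DMSO stock in phosphate buffer pH 7.4 (0.025 M). Filter coated with 1% w/v phosphatidylcholine in dodecane; acceptor 50% DMSO in buffer. Incubated 5 or 22 h at room temperature with gentle shaking. Both sides analysed by LC-UV at 254 nm, concentration from peak area. Papp in cm/s and % membrane retention calculated by equations; three plates on different days.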

[8] = Selectivity index, ratio of CC50 for human Huh5-2 cells to EC50 for HCV genotype 1b I389luc-ubi-neo/NS3-3'/5.1 replicon infected in human Huh5-2 cells; set-up: species or system Huh-5-2
[9] = Cytostatic activity against human Huh-9-13 cells carrying HCV genotype 1b I389luc-ubi-neo/NS3-3'/5.1 replicon assessed as reduction in metabolic activity after 72 hrs by MTS assay; assay type: ADME, cell-based; outline: as §3
Hepatitis C virus [10] = test: Antiviral activity against HCV genotype 1b I389luc-ubi-neo/NS3-3'/5.1 replicon infected in human Huh5-2 cells assessed as inhibition of virus replication by luciferase assay; assay type: functional, cell-based, Hepacivirus hominis; details: Huh-5-2
Hepatitis C virus [11] = test: Antiviral activity against HCV genotype 1b […] replicon infected in human Huh9-13 cells assessed as decrease in replicon RNA content by RT-qPCR analysis; assay type: functional, cell-based, Hepacivirus hominis
Outline: (§6)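 Subgenomic genotype 1b HCV replicon cells: Huh-9-13 (Huh-7 background, no luciferase reporter) and HuH6 (different adaptive mutations). EC50 from decrease in replicon RNA measured by RT-qPCR. Host-cell proliferation and metabolism checked in parallel by MTS assay.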

[12] = Apparent permeability of the compound assessed as membrane retention after 22 hrs by PAMPA assay; assay type: physicochemical; outline: as §5
[13] = Induction of phospholipidosis in human Huh-9-13 cells assessed as multilamellar bodies formation at 90 uM by monodansylcadaverine staining; assay type: cell-based; outline: as §2
[14] = tested on: Hepatitis C virus isolate HC-J4; test: Ratio of IC50 for HCV genotype 1b HC-J4 recombinant N-terminal histidine tagged C-terminal 21 aminoacids truncated NS5B polymerase M414T mutant at palm site 1 to HCV genotype 1b HC-J4 recombinant N-terminal histidine tagged C-terminal 21 aminoacids truncated wild type NS5B polymerase; outline: as §4
[15] = Inhibition of RNA-dependent RNA polymerase activity of HCV genotype 1b HC-J4 recombinant N-terminal histidine tagged C-terminal 21 aminoacids truncated NS5B polymerase after 1 hr by standard primer dependent elongation assay; set-up: species or system Hepatitis C virus isolate HC-J4
Outline: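 Recombinant NS5BCΔ21 genotype 1b in a primer-dependent elongation assay. IC50 is the concentration halving enzyme activity in vitro; mean ± SD of two independent experiments in duplicate.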

[16] = Induction of steatosis in human Huh-9-13 cells assessed as increase in size of lipid droplets at 90 uM by LipidTOX red staining; assay type: cell-based; outline: as §2
[17] = Lipophilicity, log P of the compound by shake flask method; assay type: physicochemical; details: octanol/water
Outline: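 Shake flask: compound dissolved in octanol, then 2.5 mL octanol with 2.5 mL water, sealed and agitated, 10 h to equilibrium. Each phase analysed by HPLC (C18, 50% ACN/50% H2O, 0.8 mL/min, UV).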

[18] = tested on: Hepatitis C virus isolate HC-J4; test: Ratio of IC50 for HCV genotype 1b HC-J4 recombinant N-terminal histidine tagged C-terminal 21 aminoacids truncated NS5B polymerase P495L mutant at thumb site 1 to HCV genotype 1b HC-J4 recombinant N-terminal histidine tagged C-terminal 21 aminoacids truncated wild type NS5B polymerase; outline: as §4
Hepatitis C virus [19] = test: Antiviral activity against HCV genotype 1b I389luc-ubi-neo/NS3-3'/5.1 replicon infected in human Huh6 cells assessed as decrease in replicon RNA content by RT-qPCR analysis; assay type: functional, cell-based, Hepacivirus hominis; details: HuH-6; outline: as §6
[20] = Cytostatic activity against human Huh5-2 cells carrying HCV genotype 1b I389luc-ubi-neo/NS3-3'/5.1 replicon assessed as reduction in metabolic activity after 72 hrs by MTS assay; assay type: ADME, cell-based, Huh-5-2; details: huh-5-2, 72 h
Outline: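 Replicon-bearing Huh-5-2 cells run in parallel with the antiviral read-out; CC50 is the concentration halving MTS bioreduction to formazan, taken as the antimetabolic effect on host cells; mean ± SD from at least three dose–response curves.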

[21] = target: RNA-directed RNA polymerase (Hepacivirus hominis, UniProt O39930, M423T); test: Inhibition of RNA-dependent RNA polymerase activity of HCV genotype 1b HC-J4 recombinant N-terminal histidine tagged C-terminal 21 aminoacids truncated NS5B polymerase M423T mutant at thumb site 2 after 1 hr by standard primer dependent elongation assay; set-up: species or system Hepatitis C virus isolate HC-J4; outline: as §1
[22] = Cytotoxicity against human Huh5-2 cells carrying HCV genotype 1b I389luc-ubi-neo/NS3-3'/5.1 replicon assessed as cell morphological changes after 72 hrs by microscopic analysis; assay type: cell-based; details: huh-5-2, 72 h
Outline: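 Huh-5-2 replicon cells examined by microscopy for changes in cell morphology after 72 h of compound treatment.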

[23] = target: RNA-directed RNA polymerase (Hepacivirus hominis, UniProt O39930, P495L); test: Inhibition of RNA-dependent RNA polymerase activity of HCV genotype 1b HC-J4 recombinant N-terminal histidine tagged C-terminal 21 aminoacids truncated NS5B polymerase P495L mutant at thumb site 1 after 1 hr by standard primer dependent elongation assay; set-up: species or system Hepatitis C virus isolate HC-J4; outline: as §1
[24] = Apparent permeability of the compound after 22 hrs by PAMPA-GI model analysis; assay type: physicochemical; outline: as §5
[25] = Apparent permeability of the compound after 5 hrs by PAMPA-GI model analysis; assay type: physicochemical; outline: as §5

Chain of RNA-directed RNA polymerase (Hepacivirus hominis, UniProt O39930, P495L) (O39930 entry or part of it P495L): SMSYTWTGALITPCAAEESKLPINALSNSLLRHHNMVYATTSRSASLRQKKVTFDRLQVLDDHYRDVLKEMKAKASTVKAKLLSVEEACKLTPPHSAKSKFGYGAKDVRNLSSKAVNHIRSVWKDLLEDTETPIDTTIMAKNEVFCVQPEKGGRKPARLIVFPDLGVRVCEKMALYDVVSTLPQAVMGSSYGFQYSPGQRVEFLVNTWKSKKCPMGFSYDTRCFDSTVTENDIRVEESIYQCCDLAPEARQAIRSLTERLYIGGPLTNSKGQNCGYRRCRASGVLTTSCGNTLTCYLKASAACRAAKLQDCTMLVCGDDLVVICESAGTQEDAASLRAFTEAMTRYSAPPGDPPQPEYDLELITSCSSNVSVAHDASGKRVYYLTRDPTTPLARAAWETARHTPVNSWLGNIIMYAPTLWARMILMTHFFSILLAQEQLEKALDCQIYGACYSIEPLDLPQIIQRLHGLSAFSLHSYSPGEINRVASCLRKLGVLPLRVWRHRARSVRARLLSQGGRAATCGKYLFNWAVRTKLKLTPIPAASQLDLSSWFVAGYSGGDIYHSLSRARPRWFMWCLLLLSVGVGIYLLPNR
Chain of RNA-directed RNA polymerase (Hepacivirus hominis, UniProt O39930, M423T) (O39930 entry or part of it M423T): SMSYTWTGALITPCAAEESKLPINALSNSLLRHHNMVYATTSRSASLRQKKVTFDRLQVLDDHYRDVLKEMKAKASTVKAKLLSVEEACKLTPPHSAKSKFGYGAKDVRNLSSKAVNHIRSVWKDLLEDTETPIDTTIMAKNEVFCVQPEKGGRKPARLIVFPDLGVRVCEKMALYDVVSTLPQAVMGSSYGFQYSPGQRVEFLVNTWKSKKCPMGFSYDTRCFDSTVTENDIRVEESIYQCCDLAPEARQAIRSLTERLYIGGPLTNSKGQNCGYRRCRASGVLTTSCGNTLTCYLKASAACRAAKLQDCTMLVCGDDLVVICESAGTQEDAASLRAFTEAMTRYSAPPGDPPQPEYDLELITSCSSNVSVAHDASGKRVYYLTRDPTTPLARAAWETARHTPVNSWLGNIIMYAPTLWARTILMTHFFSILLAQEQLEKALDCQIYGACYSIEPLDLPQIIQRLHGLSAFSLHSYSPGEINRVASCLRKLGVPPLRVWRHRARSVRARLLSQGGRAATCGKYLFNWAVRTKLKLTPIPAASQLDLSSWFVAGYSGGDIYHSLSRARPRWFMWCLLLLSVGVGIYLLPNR
Chain of RNA-directed RNA polymerase (Hepacivirus hominis, UniProt O39930, M414T) (O39930 entry or part of it M414T): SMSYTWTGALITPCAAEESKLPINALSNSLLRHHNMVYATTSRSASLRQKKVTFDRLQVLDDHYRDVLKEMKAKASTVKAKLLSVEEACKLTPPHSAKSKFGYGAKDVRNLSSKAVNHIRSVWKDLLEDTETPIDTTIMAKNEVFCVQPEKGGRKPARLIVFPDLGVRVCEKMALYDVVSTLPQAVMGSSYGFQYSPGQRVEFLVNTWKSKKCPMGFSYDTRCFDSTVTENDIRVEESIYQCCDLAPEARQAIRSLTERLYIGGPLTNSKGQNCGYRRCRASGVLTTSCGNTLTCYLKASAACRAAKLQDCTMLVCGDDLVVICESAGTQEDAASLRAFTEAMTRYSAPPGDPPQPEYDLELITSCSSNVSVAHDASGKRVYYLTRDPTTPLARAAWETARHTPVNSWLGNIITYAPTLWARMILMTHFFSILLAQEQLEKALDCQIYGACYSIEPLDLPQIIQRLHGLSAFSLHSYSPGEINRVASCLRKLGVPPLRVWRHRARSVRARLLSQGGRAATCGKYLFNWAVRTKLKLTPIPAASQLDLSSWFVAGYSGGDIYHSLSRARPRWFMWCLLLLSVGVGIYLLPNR

Compound: CN1c2c(C(=O)Nc3ccc(NS(C)(=O)=O)cc3)nn(-c3cccc(Cl)c3)c2-c2ccccc2S1(=O)=O
- inhibition [1]: > 50%
- IC50 [2]: 128 µM
- Activity [3]: Toxic
- CC50 at 72 h [4]: > 90 µM
- Ratio IC50 [5]: 2.2
- remaining at 1 h [6]: 99.9%
- R% [7]: 7.3%
- Ratio CC50/EC50 [8]: >18
- CC50 [9]: > 90 µM
- EC50 (Hepatitis C virus [10]): 9.8 µM
- EC90 (Hepatitis C virus [10]): 41 µM
- EC50 (Hepatitis C virus [11]): 7.6 µM
- R% [12]: 3.2%
- Activity [13]: Non-toxic
- Ratio IC50 [14]: 29.7
- IC50 [15]: 4.3 µM
- Activity [16]: Toxic
- logP [17]: 2.11
- Ratio IC50 [18]: 1.2
- EC50 (Hepatitis C virus [19]): 14 µM
- CC50 [20]: > 179 µM
- IC50 [21]: 9.3 µM
- Activity [22]: Toxic
- IC50 [23]: 5.1 µM
- Papp [24]: 4.2 ×10⁻⁶ cm/s
- Papp [25]: 2.3 ×10⁻⁶ cm/s
